# Data published in ChEMBL document CHEMBL1149637, “Design, synthesis, and evaluation of potential inhibitors of brassinin glucosyltransferase, a phytoalexin detoxifying enzyme from Sclerotinia sclerotiorum” (Bioorg Med Chem, 2007).
# The source made the active and inactive calls. No cut-off for these calls is given here.
# Assays:
# [1] = system: Sclerotinia sclerotiorum; assay: Inhibition of Sclerotina sclerotiorums brassinin glucosyl transferase assessed as specific activity at 0.60 mM
# How it was run: (§1)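 Crude cell-free homogenate from clone #33 grown 7 days in PDB, induced with camalexin (0.05 mM final, 24 h). Mycelia were ground in ice-cold 50 mM Tris-HCl pH 8.0 buffer and centrifuged at 58,545g for 40 min. Inhibitor (from DMSO) was preincubated 30 min at room temperature with extract and UDPG (0.3 mM final). Brassinin (0.3 mM) was added, then 60 min incubation, EtOAc extraction and HPLC quantification of glucosylbrassinin. Protein measured by Bradford. Relative activity = specific activity vs brassinin-only control. Triplicate.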
# [2] = system: Sclerotinia sclerotiorum; assay: Antifungal activity against Sclerotina sclerotiorum assessed as growth inhibition at 0.05 mM after 48 hrs; assay type: functional
# How it was run: (§2)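 S. sclerotiorum clone #33 radial growth assay: mycelial plugs (4 mm, from 3-day-old PDA plates) placed upside down in wells of minimal medium containing compound diluted from 50 mM DMSO stock. Medium-only controls contained 1% DMSO. […] Run in triplicate, at least three times.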
# [3] = system: Sclerotinia sclerotiorum; assay: Inhibition of Sclerotina sclerotiorums brassinin glucosyl transferase assessed as percent relative activity in relative to brassinin at 0.30 mM; parameters: scale not given: the % may be the effect or the level left; how it was run: as §1
# [4] = system: Sclerotinia sclerotiorum; assay: Antifungal activity against Sclerotina sclerotiorum assessed as growth inhibition at 0.10 mM after 48 hrs; assay type: functional; how it was run: as §2
# [5] = system: Sclerotinia sclerotiorum; assay: Antifungal activity against Sclerotina sclerotiorum assessed as growth inhibition at 0.01 mM after 48 hrs; assay type: functional
# [6] = system: Sclerotinia sclerotiorum; assay: Inhibition of Sclerotina sclerotiorums brassinin glucosyl transferase assessed as percent relative activity in relative to brassinin at 0.60 mM; parameters: scale not given: the % may be the effect or the level left; how it was run: as §1
# [7] = system: Sclerotinia sclerotiorum; assay: Inhibition of Sclerotina sclerotiorums brassinin glucosyl transferase assessed as specific activity at 0.30 mM; how it was run: as §1
# [8] = Metabolic stability assessed as half life in Sclerotina sclerotiorum at 0.10 mM; assay type: ADME, organism-based; conditions: sclerotinia sclerotiorum, Sclerotinia sclerotiorum (whole organism)
# How it was run: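 Four-day-old mycelial cultures in minimal medium (22 °C, 120 rpm, constant light) received inhibitor (0.050 or 0.10 mM final, in CH₃CN at 0.5% v/v). After 10 min, brassinin (0.05 mM final) was added. Samples were withdrawn over time, EtOAc-extracted and analysed by HPLC-DAD for remaining brassinin. Half-life of brassinin was compared with brassinin-only cultures. An uninoculated medium control was included.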
# [9] = system: Sclerotinia sclerotiorum; assay: Antifungal activity against Sclerotina sclerotiorum assessed as growth inhibition at 0.50 mM after 48 hrs; assay type: functional; how it was run: as §2
# [10] = system: Sclerotinia sclerotiorum; assay: Antifungal activity against Sclerotina sclerotiorum assessed as growth inhibition at 0.30 mM after 48 hrs; assay type: functional; how it was run: as §2
# [11] = Metabolic stability assessed as half life in Sclerotina sclerotiorum at 0.03 mM; assay type: ADME, organism-based; conditions: sclerotinia sclerotiorum, Sclerotinia sclerotiorum (whole organism)
# [12] = Metabolic stability assessed as half life in Sclerotina sclerotiorum at less than 0.01 mM; assay type: ADME, organism-based; conditions: sclerotinia sclerotiorum, Sclerotinia sclerotiorum (whole organism)
# [13] = Metabolic stability assessed as half life in Sclerotina sclerotiorum; assay type: ADME, organism-based; conditions: sclerotinia sclerotiorum, Sclerotinia sclerotiorum (whole organism)
# How it was run: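 S. sclerotiorum clone #33 mycelial plugs were grown 4 days in minimal medium at 22 ± 1 °C, shaken at 120 rpm under constant light. Compound (0.050 or 0.10 mM final, in CH₃CN 0.5% v/v) was added, then brassinin (0.05 mM final) 10 min later. Samples taken over time were extracted with EtOAc, brassinin was measured by HPLC-DAD, and brassinin half-life was compared with brassinin-only cultures.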
SMILES,Activity (10^-10.mol/mg/min) [1],Activity [3] [%],Activity [6] [%],Activity (10^-10.mol/mg/min) [7],half-life at 100 µM [8] [h],half-life at 30 µM [11] [h],half-life [12] [h],inhibition at 50 µM [2] [%],inhibition at 100 µM [4] [%],inhibition at 10 µM [5] [%],Activity [9],Activity [4],inhibition at 500 µM [9] [%],inhibition at 300 µM [10] [%],Activity [10],half-life [13] [h]
Fc1ccc2c(-c3ccccc3)c[nH]c2c1 [6-FLUORO-3-PHENYLINDOLE],0.2,23,13,0.34,10,,,87,93,65,,,,,,
Fc1cccc2[nH]cc(-c3ccccc3)c12,0.43,37,29,0.55,,,,100,,47,,,,,,
c1ccc2[nH]c(-c3cscn3)nc2c1 [THIABENDAZOLE],,,,,,,,,86,,,,93,,,
Fc1ccc2[nH]cc(-c3nccs3)c2c1 [5-FLUOROCAMALEXIN],0.72,54,48,0.81,,,,61,70,,,,,85,,
c1ccc(-c2c[nH]c3ccccc23)cc1 [3-PHENYLINDOLE],0.19,23,13,0.35,10,,,93,100,78,,,,,,
COC(=O)c1cnn2ccc(OC)cc12,1.49,100,100,1.51,,,,,,,,,20,,inactive,
CSC(=S)NCc1c[nH]c2ccccc12 [BRASSININ],,,,,,,,,37,,,,,100,,9
Fc1ccc2c(-c3nccs3)c[nH]c2c1,1,66,63,0.97,,,,,,,,,,,,
c1ccc(-c2cc3ccccc3[nH]2)cc1,0.59,39,39,0.59,,,,,,,,,,,,

# Now from value to compound, other results behind:
Activity (10^-10.mol/mg/min) [1],Activity [3] [%],Activity [6] [%],Activity (10^-10.mol/mg/min) [7],half-life at 100 µM [8] [h],half-life at 30 µM [11] [h],half-life [12] [h],SMILES,inhibition at 50 µM [2] [%],inhibition at 100 µM [4] [%],inhibition at 10 µM [5] [%],Activity [9],Activity [4],inhibition at 500 µM [9] [%],inhibition at 300 µM [10] [%],Activity [10],half-life [13] [h]
1.53,100,100,1.58,,,,CC(=O)Nc1cnc2ccccc2c1,,,,inactive,,,,,
0.75,68,50,1.02,,,,CSC(=S)NCc1c[nH]c2ncccc12,,,,,inactive,65,28,,
0.43,43,29,0.64,,6,,CSC(=S)NCc1cc2ccccc2o1,,32,,,,,100,,
1.12,81,75,1.22,,,,CSC(=S)NCc1csc2ccccc12,,10,,,,89,63,,
0.41,42,27,0.63,,,2,CSC(=S)NCc1cc2ccccc2[nH]1 [ISOBRASSININ],,48,,,,,100,,
1.48,98,99,1.47,,,,COc1ccn2ncc(CNC(=S)SC)c2c1,,,,,,,,,
0.63,53,42,0.79,,,,c1ccc(-c2coc3ccccc23)cc1,,32,,,,80,64,,
0.84,63,56,0.95,,,,c1ccc2c(-c3nccs3)c[nH]c2c1 [CAMALEXIN],81,100,,,,,,,
0.55,50,37,0.75,9,,,CSC(=S)NCc1coc2ccccc12,,,,,inactive,45,23,,
